Reference: ChEMBL document CHEMBL1177775, “A novel synthesis of 3-aryl coumarins and evaluation of their antioxidant and lipoxygenase inhibitory activity” (Bioorg Med Chem Lett, 2010)
Calls of active or inactive are those of the source. The rule behind the calls is not given here.

Legend:
[1] = test system: Radical scavenging activity; experiment: Antioxidant activity assessed as DPPH radical scavenging activity at 50 uM after 20 mins; format: functional
How it was run: (§1)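 Interaction with the stable DPPH free radical in an iron-free system, with compounds at 50 μM. Readings were taken at 20 and 60 min. Each experiment was run at least in triplicate, and the standard deviation of absorbance was under 10% of the mean.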

[2] = test system: Radical scavenging activity; experiment: Antioxidant activity assessed as DPPH radical scavenging activity at 50 uM after 60 mins; format: functional; how it was run: as §1
[3] = Antioxidant activity assessed as inhibition of AAPH-induced lipid peroxidation at 100 uM by UV spectrophotometry; format: functional
Glycine max = experiment: Inhibition of soybean lipoxygenase at 100 uM

inhibition (Glycine max)	SMILES	Activity [1] [%]	Activity [2] [%]	inhibition [3] [%]
inactive	COc1ccc(-c2cc3ccccc3oc2=O)cc1OC	4	7	47
62%	COc1ccc(-c2c(C)c3ccccc3oc2=O)cc1	5	2	24
inactive	Cc1c(-c2ccc(Br)cc2)c(=O)oc2ccccc12	3	4	70
40%	CC(Cc1ccc(O)c(O)c1)C(C)Cc1ccc(O)c(O)c1 (stereo not drawn)	84	83	
inactive	Cc1c(-c2ccc(O)cc2)c(=O)oc2ccccc12	5	9	20
	Cc1c(C)c2c(c(C)c1O)CCC(C)(C(=O)O)O2 (stereo not drawn)			63
6%	Cc1c(-c2ccccc2Br)c(=O)oc2ccccc12	4	3	20
31%	COc1ccc(-c2c(C)c3ccccc3oc2=O)cc1OC	8	10	36
